PubChem BioAssay
Values without a mark were called inactive. Some of the results follow. Calls of active or inactive are those of the source.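 The calls were made as follows, unless noted: active = mean inhibition across replicates above the hit cutoff set by the earlier primary screen (cut at about 15% in these data); inactive = the rest.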

Legend:
[1] = target: Protein-arginine deiminase type-4 (Homo sapiens) (UniProt Q9UM07); experiment: protein arginine deiminase 4 blockade, retest – biochemical, fluorescence polarization, confirmation (AID 488796); conditions: recombinant PAD4, RCA probe fluorescence polarization; at 6.36 µM; hits give high values;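 also: inhibitors block active-site labeling by the probe so polarization falls; 0% = PAD4 with probe and DMSO and 100% = probe without PAD4 enzyme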
[2] = BSA probe fluorescence interference – biochemical, TAMRA-labeled BSA, counter-screen for TCR-CD3 interaction inhibitor project (AID 652035; in the data active = inhibition above about 23%;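 also: 0% = buffer low control and 100% = reference high control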); conditions: TAMRA-labeled BSA probe fluorescence counterscreen; at 9.4 µM; hits give high values
[3] = test system: T-cell receptor (TCR)-CD3 interaction, human; experiment: blockers of TCR binding to CD3 – biochemical, fluorescence, TAMRA-labeled TCR probe, confirmation (AID 652036; in the data active = inhibition above about 19%); conditions: TAMRA-labeled TCR probe fluorescence binding assay; at 9.4 µM; hits give high values
[4] = target: (Lyso)-N-acylphosphatidylethanolamine lipase (Mus musculus) (UniProt Q8VD66); experiment: mouse ABHD4 hydrolase blockers, triplicate – biochemical, fluorescence polarization, confirmation (AID 720658;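 active = mean inhibition across replicates above the hit cutoff set in the primary screen, cut at about 30% in these data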;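 also: 0% = wild-type ABHD4 with DMSO and 100% = catalytically dead S159A mutant with DMSO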); conditions: purified mABHD4, FP-Rh probe fluorescence polarization; at 8.92 µM; hits give high values
Outline: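 material = wild-type mouse ABHD4 | signal = fluorescence polarization, excitation 525 nm, emission 598 nm | times = 45 min compound pretreatment plus 60 min FP-Rh labeling, 25 °C | also added = Rhodamine-tagged fluorophosphonate probe FP-Rh | read-out = percent inhibition scaled between wild-type DMSO and S159A mutant wells | medium = HEPES-saline buffer with 0.01% Pluronic F-127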

[5] = test system: transactivating tegument protein VP16 (Human herpesvirus 1); experiment: compounds suppressing VP16-driven luciferase signal – cell-based, luminescence, single concentration, counter-screen for SRC2 inhibitor project (AID 652007; in the data active = inhibition above about 36%); conditions: cell-based VP16 transactivation luciferase reporter, at 8.9 µM, hits give high values
[6] = target: Nuclear receptor coactivator 2 (Homo sapiens) (UniProt Q15596); experiment: inhibition of GAL4-SRC2 driven luciferase expression – cell-based, luminescence, HEK293, triplicate, confirmation (AID 652008;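 active = mean inhibition above 46.5%, the solvent-only control mean plus 3 SD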;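 also: 0% = DMSO-treated cells and 100% = Gossypol at 36 µM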); conditions: HEK293 GAL4-SRC2 luciferase reporter, at 8.9 µM, hits give high values
[7] = target: Platelet-activating factor acetylhydrolase (Homo sapiens) (UniProt Q13093); experiment: inhibition of plasma PAF acetylhydrolase – biochemical, fluorescence polarization, human, confirmation (AID 463230;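 active = mean inhibition of the triplicate above the hit cutoff set for the earlier primary screen, cut at about 25% in these data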;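 also: 0% = enzyme with DMSO and 100% = wells lacking pPAFAH enzyme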); conditions: recombinant pPAFAH, FP-Rh probe fluorescence polarization; at 3.39 µM; hits give high values
[8] = test system: DAF-12 nuclear receptor (Heterodera glycines), GAL4-LBD fusion; experiment: hgDAF-12 GAL4 fusion reporter activation, retest – cell-based, luminescence, HEK293, GAL4-LBD fusion, confirmation (AID 743050;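 active = mean activation over triplicate wells above the hit cutoff derived from the earlier primary screen, cut at about 11% in these data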;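 also: 0% = DMSO low control and 100% = 2 mM sodium butyrate high control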); conditions: HEK293 GAL4-hgDAF12 luciferase reporter, agonist mode; at 6.8 µM; hits give high values; percent of butyrate response
[9] = target: Oxysterols receptor LXR-beta (Homo sapiens) (UniProt P55055); experiment: nonspecific reporter activation via LXR – cell-based, luminescence, HEK293, H. glycines campaign, counter-screen for hgDAF-12 agonist project, confirmation (AID 743051;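 active = mean activation of the triplicate above a set limit carried over from the primary screen, none filed active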); conditions: HEK293 Gal4-LXR luciferase reporter, 24 h; at 6.8 µM; hits give high values
Outline: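 test system = Gal4-LXR luciferase reporter HEK293 cells | times = 3 h cell plating, then 24 h compound exposure at 37 °C | signal = luciferase luminescence | benchmarks = DMSO low control, 0.68% final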

Sequence of (Lyso)-N-acylphosphatidylethanolamine lipase (Mus musculus) (Q8VD66 whole entry, looked up): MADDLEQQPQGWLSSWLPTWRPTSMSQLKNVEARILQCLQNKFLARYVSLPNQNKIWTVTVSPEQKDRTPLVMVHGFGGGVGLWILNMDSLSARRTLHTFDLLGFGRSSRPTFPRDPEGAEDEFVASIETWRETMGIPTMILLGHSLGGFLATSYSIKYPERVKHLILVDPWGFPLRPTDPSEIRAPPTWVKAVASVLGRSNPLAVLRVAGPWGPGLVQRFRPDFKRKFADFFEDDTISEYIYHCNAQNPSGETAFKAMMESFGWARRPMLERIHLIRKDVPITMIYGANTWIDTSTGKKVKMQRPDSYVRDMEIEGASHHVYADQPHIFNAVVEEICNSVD
Sequence of Protein-arginine deiminase type-4 (Homo sapiens) (Q9UM07 whole entry, looked up): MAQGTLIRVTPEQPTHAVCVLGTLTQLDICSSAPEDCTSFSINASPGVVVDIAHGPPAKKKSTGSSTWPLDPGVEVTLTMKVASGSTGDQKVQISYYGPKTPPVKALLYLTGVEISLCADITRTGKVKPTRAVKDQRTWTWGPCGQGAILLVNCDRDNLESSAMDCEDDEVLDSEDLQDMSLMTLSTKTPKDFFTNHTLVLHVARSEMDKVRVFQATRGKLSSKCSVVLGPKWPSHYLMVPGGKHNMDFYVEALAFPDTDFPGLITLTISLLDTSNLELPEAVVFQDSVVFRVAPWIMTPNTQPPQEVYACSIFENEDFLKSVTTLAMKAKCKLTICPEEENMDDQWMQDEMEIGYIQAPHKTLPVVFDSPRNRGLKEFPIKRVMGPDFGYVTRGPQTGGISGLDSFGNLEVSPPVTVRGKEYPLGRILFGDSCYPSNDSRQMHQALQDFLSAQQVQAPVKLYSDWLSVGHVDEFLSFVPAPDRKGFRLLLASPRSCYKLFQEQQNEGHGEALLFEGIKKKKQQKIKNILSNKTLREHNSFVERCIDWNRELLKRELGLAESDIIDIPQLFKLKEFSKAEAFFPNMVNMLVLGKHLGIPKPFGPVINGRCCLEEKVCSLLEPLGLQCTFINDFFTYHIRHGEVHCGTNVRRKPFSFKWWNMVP
Sequence of Platelet-activating factor acetylhydrolase (Homo sapiens) (Q13093 whole entry, looked up, the tested form may be a part): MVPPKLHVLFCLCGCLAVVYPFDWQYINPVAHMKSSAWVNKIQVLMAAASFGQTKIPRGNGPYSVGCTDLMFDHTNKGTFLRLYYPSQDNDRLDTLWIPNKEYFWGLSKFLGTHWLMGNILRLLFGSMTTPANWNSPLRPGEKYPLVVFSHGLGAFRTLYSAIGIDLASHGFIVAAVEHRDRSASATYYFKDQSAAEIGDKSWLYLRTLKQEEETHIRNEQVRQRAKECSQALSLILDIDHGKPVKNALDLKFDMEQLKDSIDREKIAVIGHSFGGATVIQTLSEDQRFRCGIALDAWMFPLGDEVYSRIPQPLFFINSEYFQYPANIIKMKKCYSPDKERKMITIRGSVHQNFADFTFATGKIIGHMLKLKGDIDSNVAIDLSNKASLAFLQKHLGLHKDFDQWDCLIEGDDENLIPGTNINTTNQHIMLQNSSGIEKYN
Sequence of Nuclear receptor coactivator 2 (Homo sapiens) (Q15596 whole entry, looked up, the tested form may be a part): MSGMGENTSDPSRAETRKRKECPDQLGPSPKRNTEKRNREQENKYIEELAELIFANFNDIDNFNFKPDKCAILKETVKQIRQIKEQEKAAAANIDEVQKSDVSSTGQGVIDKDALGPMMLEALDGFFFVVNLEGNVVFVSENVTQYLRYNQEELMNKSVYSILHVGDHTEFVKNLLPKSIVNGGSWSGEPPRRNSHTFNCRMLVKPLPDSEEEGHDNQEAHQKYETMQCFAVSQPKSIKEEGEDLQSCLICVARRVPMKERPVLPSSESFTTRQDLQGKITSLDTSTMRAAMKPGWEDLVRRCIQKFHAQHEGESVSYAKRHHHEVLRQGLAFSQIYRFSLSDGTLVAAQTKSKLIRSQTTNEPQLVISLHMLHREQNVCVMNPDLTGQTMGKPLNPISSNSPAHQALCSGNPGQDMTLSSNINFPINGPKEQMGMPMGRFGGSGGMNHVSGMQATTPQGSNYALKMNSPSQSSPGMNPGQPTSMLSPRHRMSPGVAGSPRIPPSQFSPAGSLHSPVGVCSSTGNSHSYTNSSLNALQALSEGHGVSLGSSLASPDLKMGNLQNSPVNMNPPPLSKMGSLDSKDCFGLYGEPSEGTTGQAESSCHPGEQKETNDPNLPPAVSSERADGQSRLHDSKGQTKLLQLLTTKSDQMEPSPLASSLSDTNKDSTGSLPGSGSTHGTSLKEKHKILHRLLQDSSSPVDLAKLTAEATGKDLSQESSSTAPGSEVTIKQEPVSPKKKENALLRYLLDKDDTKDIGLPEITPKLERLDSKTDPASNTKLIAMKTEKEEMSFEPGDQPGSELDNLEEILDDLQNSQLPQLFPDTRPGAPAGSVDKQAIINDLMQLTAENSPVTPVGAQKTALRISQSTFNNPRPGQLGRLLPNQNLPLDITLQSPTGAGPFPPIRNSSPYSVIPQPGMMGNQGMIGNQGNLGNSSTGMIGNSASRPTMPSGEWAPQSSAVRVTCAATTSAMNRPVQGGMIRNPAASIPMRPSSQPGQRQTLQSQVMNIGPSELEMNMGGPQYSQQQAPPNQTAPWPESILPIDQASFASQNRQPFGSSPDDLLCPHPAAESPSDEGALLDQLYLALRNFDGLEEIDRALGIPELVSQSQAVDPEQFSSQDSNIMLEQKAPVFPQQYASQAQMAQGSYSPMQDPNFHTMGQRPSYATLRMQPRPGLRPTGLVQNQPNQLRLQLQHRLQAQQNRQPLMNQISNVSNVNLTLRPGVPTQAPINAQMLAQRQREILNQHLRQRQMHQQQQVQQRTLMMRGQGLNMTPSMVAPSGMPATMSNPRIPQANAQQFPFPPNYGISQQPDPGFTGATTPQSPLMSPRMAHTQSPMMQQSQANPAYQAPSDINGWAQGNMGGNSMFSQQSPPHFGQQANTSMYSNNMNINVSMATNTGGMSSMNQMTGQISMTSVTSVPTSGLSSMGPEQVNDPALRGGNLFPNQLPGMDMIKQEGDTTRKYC
Sequence of Oxysterols receptor LXR-beta (Homo sapiens) (P55055 whole entry, looked up, the tested form may be a part): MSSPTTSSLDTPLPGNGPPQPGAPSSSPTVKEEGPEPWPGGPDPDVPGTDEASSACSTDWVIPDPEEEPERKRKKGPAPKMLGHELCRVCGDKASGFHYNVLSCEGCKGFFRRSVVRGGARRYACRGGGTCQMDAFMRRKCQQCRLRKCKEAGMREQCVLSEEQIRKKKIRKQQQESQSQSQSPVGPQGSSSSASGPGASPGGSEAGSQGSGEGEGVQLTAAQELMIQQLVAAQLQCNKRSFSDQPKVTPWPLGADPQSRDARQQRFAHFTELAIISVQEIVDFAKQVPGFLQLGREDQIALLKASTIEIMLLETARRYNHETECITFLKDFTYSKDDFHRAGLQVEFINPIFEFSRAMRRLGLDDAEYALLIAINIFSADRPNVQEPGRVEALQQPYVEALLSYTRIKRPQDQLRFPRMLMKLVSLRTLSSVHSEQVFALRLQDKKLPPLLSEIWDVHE

Question: Which inhibition [1] does the source give for `O=C(CN1CCCCCC1)Nc1ccc(Br)cc1Br` here?
Answer: 3.01%

Question: For `Cc1nc2ccc(NC(=O)C(F)(F)F)cc2o1`, which inhibition [1] is on record?
Answer: 4.72%

Question: Which inhibition [1] does the source give for `O=C(NCCCO)c1cc2c([nH]c3ccccc32)c(-c2ccc(F)cc2)n1` here?
Answer: 22.4% (active)

Question: With `COc1cc(SC#N)ccc1N=Cc1c(C)[nH]n(-c2ccc(C)cc2)c1=O` as the compound, how does the inhibition [1] read?
Answer: 29.7% (active)

Question: Which results are given for `O=c1[nH]n(-c2ccc([N+](=O)[O-])cc2)c(=O)c2ccccc12`?
Answer: inhibition [1]: 25.3% (active); inhibition [2]: 59.3% (active); inhibition [3]: 46% (active); inhibition [4]: 43.2% (active)

Question: With `COc1cc(C(=O)NCc2ccc3c(c2)cc(C)n3C)cc(OC)c1OC` as the compound, how does the inhibition [1] read?
Answer: 1.97%

Question: With `Cc1nn(-c2ccccc2)c(C)c1NC(=O)COc1ccc(Cl)cc1Cl` as the compound, how does the inhibition [1] read?
Answer: 5.05%

Question: What about the inhibition [5] of the same compound?
Answer: -8.62%

Question: What about the inhibition [6] of the same compound?
Answer: 16.2%

Question: With `CN1C(=O)c2cccc3c(N)ccc(c23)C1=O` as the compound, how does the inhibition [1] read?
Answer: 17.1% (active)

Question: And the inhibition [4]?
Answer: 31.5% (active)

Question: For `CC(C)c1ccc(NC(=S)NNc2ccc(Cl)c(C(=O)O)c2)cc1`, which inhibition [7] is on record?
Answer: 11.9%

Question: What about the inhibition [4] of the same compound?
Answer: 19.4%

Question: With `COc1ccccc1CNC(=O)C1CCN(c2nc3ccccc3o2)CC1` as the compound, how does the inhibition [1] read?
Answer: 5.44%

Question: For `COC(=O)c1ccc(NC(=O)CSc2nncc3ccc(OC)c(OC)c23)cc1`, which inhibition [1] is on record?
Answer: 0.13%

Question: For `Cc1ccn2cc(-c3nonc3C)cc2c1`, which inhibition [1] is on record?
Answer: 6.98%

Question: Which inhibition [7] does the source give for `CCC(=O)Nc1sc(C(=O)Nc2ccccc2)c(C)c1C(=O)OC` here?
Answer: 4.86%

Question: What about the activation [8] of the same compound?
Answer: 9.78%

Question: What about the activation [9] of the same compound?
Answer: 0.28%

Question: With `Cc1cc2c(cc1C)N(C(=O)CN1C(=O)c3ccccc3C1=O)C(C)(C)c1ssc(=S)c1-2` as the compound, how does the inhibition [1] read?
Answer: 33.7% (active)
